Results reported in ChEMBL document CHEMBL2016483, “Discovery of novel and potent heterocyclic carboxylic acid derivatives as protein tyrosine phosphatase 1B inhibitors” (Bioorg Med Chem Lett, 2012).
Active and inactive are the calls of the source.

How the values were obtained:
Liver = assay: Metabolic stability of the compound in mouse liver microsomes assessed as metabolic rate at 1 uM after 30 mins by LC-MS-MS analysis; assay type: ADME, Microsome; details: 0.5 h
How it was run: (§1)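 Mouse and rat liver microsomes, metabolic rate read at 30 min. Stable was defined as metabolic rate <0.1 nmol/min/mg or 80% remaining at 30 min.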

[1] = Elimination half life in C57BL/6J mouse at 3 mg/kg, iv; assay type: ADME, organism-based; design: dose 3 mg/kg, route intravenous; details: in vivo, read-out: beta t1/2 (converted)
[2] = Tmax in C57BL/6J mouse at 30 mg/kg, po; assay type: ADME, organism-based; design: dose 30 mg/kg, route oral; details: in vivo
Liver microsomes = assay: Metabolic stability of the compound in rat liver microsomes assessed as metabolic rate at 1 uM after 30 mins by LC-MS-MS analysis; assay type: ADME, Microsome; details: 0.5 h; how it was run: as §1
[3] = AUC (0 to t) in C57BL/6J mouse at 3 mg/kg, iv; assay type: ADME, organism-based; design: dose 3 mg/kg, route intravenous; details: plasma
[4] = Oral bioavailability in C57BL/6J mouse at 30 mg/kg; assay type: ADME, organism-based; details: in vivo
[5] = Cmax in C57BL/6J mouse at 3 mg/kg, iv; assay type: ADME, organism-based; design: dose 3 mg/kg, route intravenous; details: in vivo
[6] = Volume of distribution at steady state in C57BL/6J mouse at 3 mg/kg, iv; assay type: ADME, organism-based; design: dose 3 mg/kg, route intravenous; details: in vivo, read-out: Vdss
[7] = AUC (0 to t) in C57BL/6J mouse at 30 mg/kg, po; assay type: ADME, organism-based; design: dose 30 mg/kg, route oral; details: plasma
[8] = biological target: T1, Tyrosine-protein phosphatase non-receptor type 2 (Homo sapiens) (UniProt P17706); assay: Inhibition of TCPTP using para-nitrophenyl phosphate as substrate at 100 uM preincubated for 30 mins followed by substrate addition measured by […] analysis
T1 sequence (whole entry): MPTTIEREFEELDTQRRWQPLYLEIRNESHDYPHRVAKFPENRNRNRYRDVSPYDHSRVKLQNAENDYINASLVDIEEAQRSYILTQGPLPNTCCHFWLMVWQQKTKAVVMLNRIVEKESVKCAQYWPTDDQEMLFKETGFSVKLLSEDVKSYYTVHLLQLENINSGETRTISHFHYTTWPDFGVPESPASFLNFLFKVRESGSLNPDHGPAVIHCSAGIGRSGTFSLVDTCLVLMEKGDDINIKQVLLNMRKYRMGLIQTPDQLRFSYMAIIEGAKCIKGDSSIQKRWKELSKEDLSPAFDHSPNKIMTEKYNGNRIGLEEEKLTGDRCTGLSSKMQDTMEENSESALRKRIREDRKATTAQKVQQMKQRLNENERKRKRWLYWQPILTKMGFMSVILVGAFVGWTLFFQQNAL
How it was run: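 TCPTP counter-screen in the same pNPP assay format, tested at 100 µM. Read as percent inhibition.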

[9] = Cmax in C57BL/6J mouse at 30 mg/kg, po; assay type: ADME, organism-based; design: dose 30 mg/kg, route oral; details: in vivo
[10] = Apparent permeability by PAMPA assay; assay type: ADME
[11] = Clearance in C57BL/6J mouse at 3 mg/kg, iv; assay type: ADME, organism-based; design: dose 3 mg/kg, route intravenous; details: in vivo
[12] = Tmax in C57BL/6J mouse at 3 mg/kg, iv; assay type: ADME, organism-based; design: dose 3 mg/kg, route intravenous; details: in vivo
[13] = biological target: T2, Tyrosine-protein phosphatase non-receptor type 1 (Homo sapiens, UniProt P18031); assay: Inhibition of human recombinant PTP1B expressed in Escherichia coli using para-nitrophenyl phosphate as substrate preincubated for 30 mins followed by substrate addition measured by […] analysis
T2 sequence (P18031 whole entry): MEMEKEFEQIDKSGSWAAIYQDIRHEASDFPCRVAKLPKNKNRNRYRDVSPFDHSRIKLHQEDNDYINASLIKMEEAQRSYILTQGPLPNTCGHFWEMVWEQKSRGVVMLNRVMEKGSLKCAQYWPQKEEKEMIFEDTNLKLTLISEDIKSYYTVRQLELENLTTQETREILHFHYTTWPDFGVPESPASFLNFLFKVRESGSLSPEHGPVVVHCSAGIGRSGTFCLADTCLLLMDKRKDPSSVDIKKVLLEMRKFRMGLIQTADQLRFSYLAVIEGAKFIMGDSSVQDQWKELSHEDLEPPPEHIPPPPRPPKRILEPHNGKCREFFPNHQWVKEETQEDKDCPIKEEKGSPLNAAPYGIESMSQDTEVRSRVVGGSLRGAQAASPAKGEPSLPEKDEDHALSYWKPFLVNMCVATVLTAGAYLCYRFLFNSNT

[14] = Apparent permeability across human Caco2 cells; assay type: ADME, cell-based; details: Caco-2
[15] = biological target: T3, Tyrosine-protein phosphatase non-receptor type 1 (Homo sapiens) (UniProt P18031); assay: Non-competitive inhibition of human recombinant PTP1B-mediated para-nitrophenyl phosphate hydrolysis preincubated for 30 mins measured by spectrophotometric analysis
T3 sequence (whole entry): T2 sequence (P18031 whole entry)

Row | SMILES | Drug metabolism (Liver) | Drug metabolism (Liver microsomes) | Papp [10] | Ki [13] | further results
1 | O=C(O)c1cc(-c2ccc(CC(c3ccccc3)c3nc(-c4ccccc4)no3)cc2)no1 (stereo not drawn) | 0.04 nmol/min/mg | 0.03 nmol/min/mg | 45 ×10⁻⁶ cm/s | 4000 nM | half-life [1]: 1 h; Tmax [2]: 1 h; AUC(0-t) [3]: 1.8 µM·h; bioavailability [4]: 70%; Cmax [5]: 1500 nM; Vd [6]: 4.8 L/kg; AUC(0-t) [7]: 13 µM·h; inhibition [8]: < 10%; Cmax [9]: 7200 nM; clearance [11]: 63 mL/min/kg; Tmax [12]: 4.8 min
2 | O=C(O)c1cc(-c2ccc(CC(C(=O)c3cc(F)cc(F)c3)c3ccc(F)cc3)cc2)no1 (stereo not drawn) |  |  |  | 2400 nM | 
3 | O=C(O)c1cc(-c2ccc(CC(C(=O)c3ccccc3)c3ccccc3)cc2)n[nH]1 (stereo not drawn) |  |  |  | 16300 nM | 
4 | Cn1nc(-c2ccc(CC(C(=O)c3ccccc3)c3ccccc3)cc2)cc1C(=O)O (stereo not drawn) |  |  |  | 7800 nM | 
5 | O=C(O)c1ccc(-c2ccc(CC(C(=O)c3ccccc3)c3ccccc3)cc2)[nH]1 (stereo not drawn) |  |  |  | 2900 nM | 
6 | O=C(O)c1onc(-c2ccc(CC(C(=O)c3ccccc3)c3ccccc3)cc2)c1C(=O)O (stereo not drawn) |  |  |  | 40000 nM | 
7 | O=C(O)C1CCN(c2ccc(CC(C(=O)c3ccccc3)c3ccccc3)cc2)C1=O (stereo not drawn) |  |  |  | 5100 nM | 
8 | COC(=O)c1c(O)cccc1OC/C=C/c1ccc(F)c(-c2cc(C(=O)O)no2)c1 |  |  |  |  | Papp [14]: > 1 ×10⁻⁶ cm/s
9 | O=C(O)c1coc(-c2ccc(CC(C(=O)c3ccccc3)c3ccccc3)cc2)n1 (stereo not drawn) |  |  |  | 7800 nM | 
10 | O=C(O)C1CC(=O)N(c2ccc(CC(C(=O)c3ccccc3)c3ccccc3)cc2)C1 (stereo not drawn) |  |  |  | 7700 nM | 
11 | O=C(O)c1csc(-c2ccc(CC(C(=O)c3ccc(F)c(F)c3)c3ccc(F)cc3)cc2)n1 (stereo not drawn) |  |  |  | 1800 nM | 

More lines, in order of falling Ki [13], values ahead:

Row | Drug metabolism (Liver) | Drug metabolism (Liver microsomes) | Papp [10] | Ki [13] | SMILES | further results
12 | 0.01 nmol/min/mg | 0.02 nmol/min/mg | 8 ×10⁻⁶ cm/s | 1500 nM | O=C(O)c1cc(-c2ccc(CC(C(=O)c3ccc(F)cc3)c3ccc(F)cc3)cc2)no1 (stereo not drawn) | 
13 | 0 nmol/min/mg | 0.01 nmol/min/mg | 16 ×10⁻⁶ cm/s | 1400 nM | O=C(O)c1cc(-c2ccc(CC(C(=O)c3ccc(F)c(F)c3)c3ccc(F)cc3)cc2)no1 (stereo not drawn) | 
14 | 0.05 nmol/min/mg | 0.02 nmol/min/mg | 85 ×10⁻⁶ cm/s | 1200 nM | O=C(O)c1csc(-c2ccc(CC(C(=O)c3ccccc3)c3ccccc3)cc2)n1 (stereo not drawn) | 
15 | 0.06 nmol/min/mg | 0.02 nmol/min/mg | 103 ×10⁻⁶ cm/s | 1100 nM | O=C(O)c1cc(-c2ccc(CC(C(=O)c3ccccc3)c3ccccc3)cc2)no1 (stereo not drawn) | inhibition [8]: < 10%
16 | 0 nmol/min/mg | 0 nmol/min/mg | 168 ×10⁻⁶ cm/s | 800 nM | O=C(O)c1cc(-c2ccc(CC(C(=O)c3ccc(Cl)cc3)c3ccc(F)c(F)c3)cc2)no1 (stereo not drawn) | half-life [1]: 1.9 h; Tmax [2]: 1 h; AUC(0-t) [3]: 2.4 µM·h; bioavailability [4]: 13%; Cmax [5]: 4500 nM; Vd [6]: 4 L/kg; AUC(0-t) [7]: 3 µM·h; inhibition [8]: < 10%; Cmax [9]: 1900 nM; clearance [11]: 38 mL/min/kg; Tmax [12]: 4.98 min
17 |  |  |  | 600 nM | O=C(O)c1csc(-c2ccc(CC(C(=O)c3ccc(Cl)cc3)c3ccc(F)c(F)c3)cc2)n1 (stereo not drawn) | inhibition [8]: < 10%
18 | 0 nmol/min/mg | 0.04 nmol/min/mg | 6 ×10⁻⁶ cm/s | 500 nM | COc1ccc(C(Cc2ccc(-c3nc(C(=O)O)cs3)cc2)c2nc(-c3cccc(F)c3)no2)cc1 (stereo not drawn) | 
19 | 0 nmol/min/mg | 0.01 nmol/min/mg | 10 ×10⁻⁶ cm/s | 500 nM | O=C(O)c1csc(-c2ccc(CC(c3ccc(F)cc3)c3nc(-c4cccc(F)c4)no3)cc2)n1 (stereo not drawn) | 
20 | 0 nmol/min/mg | 0.01 nmol/min/mg | 4 ×10⁻⁶ cm/s | 400 nM | COc1ccc(-c2noc(C(Cc3ccc(-c4cc(C(=O)O)on4)cc3)c3ccc(F)cc3)n2)cc1 (stereo not drawn) | inhibition [8]: < 10%
21 | 0 nmol/min/mg | 0.03 nmol/min/mg | 48 ×10⁻⁶ cm/s | 300 nM | COc1ccc(C(Cc2ccc(-c3cc(C(=O)O)on3)cc2)c2nc(-c3ccc(Cl)cc3)no2)cc1 (stereo not drawn) | half-life [1]: 1.08 h; Tmax [2]: 1 h; inhibition [15]: Active; AUC(0-t) [3]: 0.98 µM·h; bioavailability [4]: 36%; Cmax [5]: 1870 nM; Vd [6]: 4 L/kg; AUC(0-t) [7]: 3.6 µM·h; inhibition [8]: < 10%; Cmax [9]: 1340 nM; clearance [11]: 99 mL/min/kg; Tmax [12]: 4.98 min
